Assay results: paper PMC7444767 (British Journal of Clinical Pharmacology, 2020)
Values belong to the compound of their own block, whether it stands above or below them.

Experiments:
[1] = tested on: murine models of collagen‐ and collagen antibody–induced arthritis; conditions: administered orally once daily (QD); both arthritis models; cited from earlier work
[2] = molecular target: Bruton's tyrosine kinase (BTK) (Homo sapiens, UniProt Q06187); assay: BTK occupancy in blood by immunocapture LC–MS/MS; format: in vivo; conditions: for Time at which BTK occupancy reached steady state: MAD
Chain of Bruton's tyrosine kinase (BTK) (Q06187 whole entry, the tested form may be a part): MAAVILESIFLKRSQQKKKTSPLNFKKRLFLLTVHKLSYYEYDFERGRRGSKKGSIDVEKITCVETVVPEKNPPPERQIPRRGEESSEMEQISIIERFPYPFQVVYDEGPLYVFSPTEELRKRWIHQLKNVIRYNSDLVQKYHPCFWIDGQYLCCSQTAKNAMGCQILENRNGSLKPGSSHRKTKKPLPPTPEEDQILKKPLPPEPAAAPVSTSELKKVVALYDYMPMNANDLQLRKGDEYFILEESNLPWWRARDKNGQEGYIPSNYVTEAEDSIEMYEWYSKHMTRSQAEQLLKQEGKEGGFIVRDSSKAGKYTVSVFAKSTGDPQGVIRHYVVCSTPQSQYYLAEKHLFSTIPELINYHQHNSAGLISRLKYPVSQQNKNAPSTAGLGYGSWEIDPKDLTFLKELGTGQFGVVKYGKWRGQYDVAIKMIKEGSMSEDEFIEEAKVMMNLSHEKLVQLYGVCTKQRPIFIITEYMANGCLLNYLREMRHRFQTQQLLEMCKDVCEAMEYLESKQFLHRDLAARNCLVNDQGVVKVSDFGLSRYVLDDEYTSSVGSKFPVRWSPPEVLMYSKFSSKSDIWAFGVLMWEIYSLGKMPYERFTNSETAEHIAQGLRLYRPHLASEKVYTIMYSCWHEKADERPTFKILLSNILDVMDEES
Outline: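 Healthy volunteers in SAD and MAD parts (MAD doses 0.3–10 mg). Whole blood in ACD-A was lysed at once in buffer with protease inhibitor and a Cys481-reactive quencher, shaken 1 h at room temperature, and stored ≤−70°C. Anti-BTK bead immunocapture, on-bead trypsin digest, and LC–MS/MS of drug- or quencher-bound Cys481 peptide (residues 467–487). Occupancy = DB/(DB+QB)×100, and total BTK was also derived.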

BTK = conditions: cited from earlier work
[3] = tested on: peripheral blood B‐cell populations; assay: Peripheral blood B-cell subsets; format: in vivo, human; conditions: MAD part
Outline: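 Double-blind, placebo-controlled multiple-ascending-dose part in healthy adults aged 18–55 y (BMI 18–32 kg m−2), randomised 3:1 to test compound or placebo. Oral dosing once daily for 14 days at 0.3, 1, 3 or 10 mg, with 14 days of post-dosing follow-up. Peripheral blood B-cell subsets measured and summarised with descriptive statistics.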

[4] = preclinical studies; cited from earlier work
healthy participants = assay: Safety assessment; format: in vivo, human; conditions: for Dizziness / Dysmenorrhoea / Headache / Myalgia / Nausea / Oral herpes / Rash / Tension headache / Throat irritation / Upper respiratory tract infection: all branebrutinib doses
[5] = Plasma pharmacokinetics by validated LC–MS/MS; format: in vivo, human; conditions: for AUC(0-inf) / Cmax / half-life / Tmax / Vd/F: human, plasma; for AUC(0-inf): GM AUCinf; for Cmax: GM Cmax; for Tmax: Median Tmax
[6] = tested on: serum immunoglobulin levels; assay: Serum immunoglobulins; format: in vivo, human; conditions: both parts (SAD and MAD)
Outline: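 Healthy adults aged 18–55 y, randomised 3:1 to test compound or placebo, double-blind. Single-ascending-dose part: one oral dose of 0.3, 1, 3, 10 or 30 mg (n = 6 each; placebo n = 10). Multiple-ascending-dose part: oral dosing daily for 14 days at 0.3–10 mg. Serum immunoglobulins measured in both parts and summarised descriptively.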

EGFR kinases = conditions: cited from earlier work
[7] = oral, 0.3 mg, JMAD part (day 14), 0.3 mg QD, n = 6
[8] = oral, 0.3 mg, MAD part (day 14), 0.3 mg QD, n = 6
[9] = oral, 1 mg, MAD part (day 14), 1 mg QD, n = 6
[10] = oral, 1 mg, SAD part (day 1), 1 mg, n = 6
[11] = oral, 3 mg, JMAD part (day 14), 3 mg QD, n = 6
[12] = oral, 3 mg, MAD part (day 14), 3 mg QD, n = 6
[13] = oral, 3 mg, SAD part (day 1), 3 mg, n = 6
[14] = oral, 10 mg, JMAD part (day 14), 10 mg QD, n = 6
[15] = oral, 10 mg, MAD part (day 14), 10 mg QD, n = 5
[16] = oral, 10 mg, SAD part (day 1), 10 mg, n = 6
[17] = oral, 30 mg, SAD part (day 1), 30 mg, n = 6

Time at which BTK occupancy reached steady state ([2]; 0.3‐mg dose group): 14 days
Time at which BTK occupancy reached steady state ([2]; 10‐mg dose group): 1 days
Doses projected to be efficacious (BTK occupancy >90% at steady state) ([2]; at steady state, QD): ≥ 1 mg
GM CLT/F (apparent total body clearance) ([5]; JMAD part (day 14), 0.3 mg QD, n = 5): 94.0 (n = 5) L/hr
GM CLT/F (apparent total body clearance) ([5]; JMAD part (day 14), 3 mg QD, n = 6): 109 (n = 6) L/hr
GM CLT/F (apparent total body clearance) ([5]; JMAD part (day 14), 10 mg QD, n = 6): 72.2 (n = 6) L/hr
GM CLT/F (apparent total body clearance) ([5]; MAD part (day 14), 0.3 mg QD, n = 5): 81.3 (n = 5) L/hr
GM CLT/F (apparent total body clearance) ([5]; MAD part (day 14), 1 mg QD, n = 6): 95.5 (n = 6) L/hr
GM CLT/F (apparent total body clearance) ([5]; MAD part (day 14), 3 mg QD, n = 6): 98.1 (n = 6) L/hr
GM CLT/F (apparent total body clearance) ([5]; MAD part (day 14), 10 mg QD, n = 5): 99.5 (n = 5) L/hr
Accumulation following administration of multiple doses ([5]; MAD, QD 14 days): No accumulation
GM CLT/F (apparent total body clearance) ([5]; SAD part (day 1), 0.3 mg single oral dose, n = 6): 126 L/h
GM CLT/F (apparent total body clearance) ([5]; SAD part (day 1), 1 mg, n = 6): 124 L/h
GM CLT/F (apparent total body clearance) ([5]; SAD part (day 1), 3 mg, n = 6): 122 L/h
GM CLT/F (apparent total body clearance) ([5]; SAD part (day 1), 10 mg, n = 6): 99.6 L/h
GM CLT/F (apparent total body clearance) ([5]; SAD part (day 1), 30 mg, n = 6): 106 L/h
Time to drop to undetectable plasma levels ([5]; after single or multiple doses): ≤ 24 h
AUC(0-inf) ([5]; oral, 0.3 mg, JMAD part (day 14), 0.3 mg QD, n = 5): 3.2 ng·h/mL
AUC(0-inf) ([5]; oral, 0.3 mg, MAD part (day 14), 0.3 mg QD, n = 5): 3.7 ng·h/mL
Cmax [5, 7]: 2 ng/mL
Cmax [5, 8]: 2.2 ng/mL
half-life ([5]; oral, 0.3 mg, Mean t1/2, JMAD part (day 14), 0.3 mg QD, n = 5): 54.6 min
half-life ([5]; oral, 0.3 mg, Mean t1/2, MAD part (day 14), 0.3 mg QD, n = 5): 78 min
Tmax [5, 7]: 30 min
Tmax [5, 8]: 60 min
Vd/F ([5]; oral, 1 mg): 255 L
AUC(0-inf) [5, 9]: 10.5 ng·h/mL
AUC(0-inf) [5, 10]: 8.1 ng·h/mL
Cmax [5, 9]: 5.9 ng/mL
Cmax [5, 10]: 4.6 ng/mL
half-life ([5]; oral, 1 mg, Mean t1/2, MAD part (day 14), 1 mg QD, n = 6): 99.6 min
half-life ([5]; oral, 1 mg, Mean t1/2, SAD part (day 1), 1 mg, n = 6): 95.4 min
Tmax [5, 9]: 30 min
Tmax [5, 10]: 30 min
Vd/F ([5]; oral, 3 mg): 304 L
AUC(0-inf) [5, 11]: 27.4 ng·h/mL
AUC(0-inf) [5, 12]: 30.6 ng·h/mL
AUC(0-inf) [5, 13]: 24.5 ng·h/mL
Cmax [5, 11]: 16.3 ng/mL
Cmax [5, 12]: 17.8 ng/mL
Cmax [5, 13]: 14.2 ng/mL
half-life ([5]; oral, 3 mg, Mean t1/2, JMAD part (day 14), 3 mg QD, n = 6): 90.6 min
half-life ([5]; oral, 3 mg, Mean t1/2, MAD part (day 14), 3 mg QD, n = 6): 98.4 min
half-life ([5]; oral, 3 mg, Mean t1/2, SAD part (day 1), 3 mg, n = 6): 104 min
Tmax [5, 11]: 30 min
Tmax [5, 12]: 30 min
Tmax [5, 13]: 48 min
Vd/F ([5]; oral, 10 mg): 221 L
AUC(0-inf) [5, 14]: 139 ng·h/mL
AUC(0-inf) [5, 15]: 101 ng·h/mL
AUC(0-inf) [5, 16]: 100 ng·h/mL
Cmax [5, 14]: 97.2 ng/mL
Cmax [5, 15]: 60.5 ng/mL
Cmax [5, 16]: 66.6 ng/mL
half-life ([5]; oral, 10 mg, Mean t1/2, JMAD part (day 14), 10 mg QD, n = 6): 102 min
half-life ([5]; oral, 10 mg, Mean t1/2, MAD part (day 14), 10 mg QD, n = 5): 104 min
half-life ([5]; oral, 10 mg, Mean t1/2, SAD part (day 1), 10 mg, n = 6): 93.6 min
Tmax [5, 14]: 30 min
Tmax [5, 15]: 30 min
Tmax [5, 16]: 30 min
Vd/F ([5]; oral, 30 mg): 245 L
AUC(0-inf) [5, 17]: 282 ng·h/mL
Cmax [5, 17]: 179 ng/mL
half-life ([5]; oral, 30 mg, Mean t1/2, SAD part (day 1), 30 mg, n = 6): 97.8 min
Tmax [5, 17]: 30 min
Vd/F ([5]; po, 0.3 mg): 216 L
Trough observed concentrations ([5]; multiple doses, LLOQ 0.100 ng mL^−1): below the LLOQ
Systemic exposure vs dose ([5]; single or multiple doses): dose‐proportional
Compound: CC#CC(=O)N[C@H]1CCCN(c2c(F)cc(C(N)=O)c3[nH]c(C)c(C)c23)C1 [Branebrutinib]
Doses at which maximal efficacy was observed [1]: ≥ 0.5 mg/kg
Selectivity for BTK over 4 related Tec family kinases (BTK): < 5000 fold
Selectivity for BTK over 240 other kinases (BTK): > 5000 fold
Effect on peripheral blood B‐cell populations [3]: no obvious effect
Brain penetration [4]: < 5 % of plasma concentration
Dizziness (healthy participants; JMAD part, n = 18): 0 (0.0) n (%)
Dysmenorrhoea (healthy participants; JMAD part, n = 18): 2 (11.1) n (%)
Headache (healthy participants; JMAD part, n = 18): 1 (5.6) n (%)
Myalgia (healthy participants; JMAD part, n = 18): 0 (0.0) n (%)
Nausea (healthy participants; JMAD part, n = 18): 0 (0.0) n (%)
Oral herpes (healthy participants; JMAD part, n = 18): 0 (0.0) n (%)
Rash (healthy participants; JMAD part, n = 18): 0 (0.0) n (%)
Tension headache (healthy participants; JMAD part, n = 18): 0 (0.0) n (%)
Throat irritation (healthy participants; JMAD part, n = 18): 0 (0.0) n (%)
Upper respiratory tract infection (healthy participants; JMAD part, n = 18): 0 (0.0) n (%)
Serious AE (psychosis) leading to study discontinuation, number (healthy participants; MAD part, 10‐mg cohort, Day 10, considered not related to study drug): 1
Any AE (healthy participants; MAD part, QD 14 days, all branebrutinib doses 0.3-10 mg, n = 24): 17 (70.8) n (%)
Dizziness (healthy participants; MAD part, n = 24): 0 (0.0) n (%)
Dysmenorrhoea (healthy participants; MAD part, n = 24): 0 (0.0) n (%)
Headache (healthy participants; MAD part, n = 24): 8 (33.3) n (%)
Myalgia (healthy participants; MAD part, n = 24): 0 (0.0) n (%)
Nausea (healthy participants; MAD part, n = 24): 2 (8.3) n (%)
Oral herpes (healthy participants; MAD part, n = 24): 3 (12.5) n (%)
Rash (healthy participants; MAD part, n = 24): 0 (0.0) n (%)
Tension headache (healthy participants; MAD part, n = 24): 2 (8.3) n (%)
Throat irritation (healthy participants; MAD part, n = 24): 0 (0.0) n (%)
Upper respiratory tract infection (healthy participants; MAD part, n = 24): 4 (16.7) n (%)
Dizziness (healthy participants; SAD part, n = 30): 3 (10.0) n (%)
Dysmenorrhoea (healthy participants; SAD part, n = 30): 2 (6.7) n (%)
Headache (healthy participants; SAD part, n = 30): 4 (13.3) n (%)
Myalgia (healthy participants; SAD part, n = 30): 2 (6.7) n (%)
Nausea (healthy participants; SAD part, n = 30): 2 (6.7) n (%)
Oral herpes (healthy participants; SAD part, n = 30): 1 (3.3) n (%)
Rash (healthy participants; SAD part, n = 30): 2 (6.7) n (%)
Tension headache (healthy participants; SAD part, n = 30): 0 (0.0) n (%)
Throat irritation (healthy participants; SAD part, n = 30): 2 (6.7) n (%)
Upper respiratory tract infection (healthy participants; SAD part, n = 30): 3 (10.0) n (%)
Any AE (healthy participants; SAD part, single dose, all branebrutinib doses 0.3-30 mg, n = 30): 18 (60.0) n (%)
Dose‐related trend in AEs (healthy participants; across both parts of the trial): no dose‐related trend
Tolerability (healthy participants; single or multiple doses in healthy participants): well tolerated
Effect on serum immunoglobulin levels [6]: no obvious effect
Activity against EGFR kinases (EGFR kinases; in vitro assessment): lacks activity

Compound: C=CC(=O)N1CCC[C@@H](n2nc(-c3ccc(Oc4ccccc4)cc3)c3c(N)ncnc32)C1 [ibrutinib, reference compound]
Inhibition of the EGFR family of kinases (EGFR kinases): potent irreversible inhibitor
